From ChEMBL document CHEMBL1125087, “Synthesis and biological activity of new HMG-CoA reductase inhibitors. 1. Lactones of pyridine- and pyrimidine-substituted 3,5-dihydroxy-6-heptenoic (-heptanoic) acids” (J Med Chem, 1990) come the findings set out here.

Experiment [1] has as its target T1, 3-hydroxy-3-methylglutaryl-coenzyme A reductase (Rattus norvegicus, UniProt P51639).
T1 sequence (P51639 whole entry): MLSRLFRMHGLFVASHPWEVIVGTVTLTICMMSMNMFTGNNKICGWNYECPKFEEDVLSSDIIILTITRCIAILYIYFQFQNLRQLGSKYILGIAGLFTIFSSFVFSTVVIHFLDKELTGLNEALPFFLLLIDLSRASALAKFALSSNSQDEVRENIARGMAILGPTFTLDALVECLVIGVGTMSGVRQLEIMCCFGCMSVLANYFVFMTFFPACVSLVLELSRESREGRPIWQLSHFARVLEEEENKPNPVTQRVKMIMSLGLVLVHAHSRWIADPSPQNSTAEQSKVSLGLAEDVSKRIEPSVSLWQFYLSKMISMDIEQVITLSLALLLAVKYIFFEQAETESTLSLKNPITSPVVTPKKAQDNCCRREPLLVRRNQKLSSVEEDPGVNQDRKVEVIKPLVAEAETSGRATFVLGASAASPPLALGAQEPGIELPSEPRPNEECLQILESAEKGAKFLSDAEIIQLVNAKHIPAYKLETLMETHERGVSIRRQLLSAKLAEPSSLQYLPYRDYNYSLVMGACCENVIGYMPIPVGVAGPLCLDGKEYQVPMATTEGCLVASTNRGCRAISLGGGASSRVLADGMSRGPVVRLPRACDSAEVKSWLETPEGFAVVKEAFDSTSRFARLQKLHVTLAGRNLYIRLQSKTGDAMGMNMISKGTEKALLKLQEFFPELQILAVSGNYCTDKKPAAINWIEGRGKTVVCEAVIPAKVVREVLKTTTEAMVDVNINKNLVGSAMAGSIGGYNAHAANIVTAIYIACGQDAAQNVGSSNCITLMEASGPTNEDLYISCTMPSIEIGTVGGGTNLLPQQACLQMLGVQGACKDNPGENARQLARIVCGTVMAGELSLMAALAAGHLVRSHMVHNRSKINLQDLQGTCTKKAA
The experiment in a line: In vitro inhibition of rat liver HMG-CoA reductase. The gist of the method:
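Partially purified soluble HMG-CoA reductase from rat liver microsomes. Medium: 6 mM Tris, 2.5 mM EDTA, 2.5 mM DTT, 50 mM NADP, 50 mM glucose 6-phosphate, glucose-6-phosphate dehydrogenase, and 0.91 mM HMG-CoA with [14C]HMG-CoA. Lactones were opened with 1 equiv KOH to potassium dihydroxy carboxylates and tested at multiple concentrations. Incubated at 37 °C for 20 min, then stopped with HClO4. Run in triplicate; IC50 read from a %-inhibition-versus-concentration plot.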

For experiment [2], the target named is T2, 3-hydroxy-3-methylglutaryl-coenzyme A reductase (Homo sapiens, UniProt P04035).
T2 sequence (P04035 whole entry): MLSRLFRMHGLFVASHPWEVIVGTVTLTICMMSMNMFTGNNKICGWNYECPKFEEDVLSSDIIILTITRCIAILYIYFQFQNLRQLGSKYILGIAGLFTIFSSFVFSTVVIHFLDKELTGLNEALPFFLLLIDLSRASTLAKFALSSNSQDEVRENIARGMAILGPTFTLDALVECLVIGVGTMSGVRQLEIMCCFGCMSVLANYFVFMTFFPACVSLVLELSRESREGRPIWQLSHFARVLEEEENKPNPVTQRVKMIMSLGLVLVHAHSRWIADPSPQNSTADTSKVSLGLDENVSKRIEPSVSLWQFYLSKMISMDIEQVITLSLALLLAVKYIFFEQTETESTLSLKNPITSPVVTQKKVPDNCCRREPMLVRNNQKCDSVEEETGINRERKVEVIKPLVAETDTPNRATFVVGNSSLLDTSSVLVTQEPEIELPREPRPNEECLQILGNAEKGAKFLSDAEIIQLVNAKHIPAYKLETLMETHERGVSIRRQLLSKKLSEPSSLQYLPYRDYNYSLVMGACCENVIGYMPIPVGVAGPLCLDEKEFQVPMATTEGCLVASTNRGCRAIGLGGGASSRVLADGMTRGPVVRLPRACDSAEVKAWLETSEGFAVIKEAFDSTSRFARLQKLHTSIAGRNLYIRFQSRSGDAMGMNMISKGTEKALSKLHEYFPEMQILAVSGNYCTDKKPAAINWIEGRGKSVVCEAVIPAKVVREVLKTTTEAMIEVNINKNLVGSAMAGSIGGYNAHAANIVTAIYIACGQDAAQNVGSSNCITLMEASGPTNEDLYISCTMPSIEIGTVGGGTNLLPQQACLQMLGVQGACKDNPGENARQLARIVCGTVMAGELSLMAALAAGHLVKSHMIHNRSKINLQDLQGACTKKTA
The experiment in a line: Inhibition of cellular HMG-CoA reductase in cultures of human HEP G2 cells, determined by decreased incorporation of sodium [14C]acetate into cholesterol. The class given is cell-based, HepG2. The gist of the method: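 They were preincubated for 1 h with compound at three concentrations, or with solvent as control, then labeled with [14C]sodium acetate for 3 h. [3H]cholesterol served as internal standard. Cells were saponified, lipids extracted with chloroform/methanol 2:1, and cholesterol isolated by TLC. IC50 came from the treated/control [14C]cholesterol ratio plotted against concentration.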

In experiment [3] the target is T3, 3-hydroxy-3-methylglutaryl-coenzyme A reductase (Homo sapiens) (UniProt P04035).
T3 sequence (whole entry): T2 sequence (P04035 whole entry)
In words: Relative inhibition of HMG-CoA reductase compared to Mevinolin.

Where only a bound is given, the exact number is not on record here.

`CC(C)(C)c1nc(-c2ccccc2)cc(-c2ccc(F)cc2)c1/C=C/[C@@H]1C[C@@H](O)CC(=O)O1` returned an IC50 in experiment [1] of 18 nM.

Consider `Cc1cc(-c2ccc(F)cc2)c(/C=C/[C@@H]2C[C@@H](O)CC(=O)O2)c(C)n1`, for which the IC50 came to 2000 nM in experiment [2] and 260 nM in experiment [1]. Further, in experiment [3], the Relative potency was 0.03.

`CC[C@H](C)C(=O)O[C@H]1C[C@@H](C)C=C2C=C[C@H](C)[C@H](CC[C@@H]3C[C@@H](O)CC(=O)O3)[C@H]21` [LOVASTATIN] registered a concentration for half-maximal inhibition (IC50) in experiment [1] of 8 nM.

`Cc1nc(C)c(/C=C/[C@@H]2C[C@@H](O)CC(=O)O2)c(-c2ccc(F)cc2)n1` gave an IC50 in experiment [1] of 500 nM.

`O=C1C[C@H](O)C[C@@H](/C=C/c2c(-c3ccc(F)cc3)cc(-c3ccccc3)nc2C2CCCCC2)O1`: the IC50 in experiment [2] was more than 5000 nM; in experiment [1], 30 nM. The compound also yielded a Relative potency in experiment [3] of more than 0.01.

`CC(C)c1nc(C2CCCCC2)nc(-c2ccc(F)cc2)c1/C=C/[C@@H]1C[C@@H](O)CC(=O)O1`: the IC50 in experiment [2] is 26 nM; in experiment [1] it was 1 nM. The Relative potency in experiment [3] stood at 1.92.

On to `CC(C)c1nc(-c2ccc(F)cc2)cc(-c2ccc(F)cc2)c1/C=C/[C@@H]1C[C@@H](O)CC(=O)O1`, for which the IC50 in experiment [2] came to 7.5 nM; in experiment [1], 2 nM. Moreover, the Relative potency in experiment [3] was 6.67.

In the case of `COc1ccc(-c2cc(-c3ccccc3)nc(C(C)C)c2/C=C/[C@@H]2C[C@@H](O)CC(=O)O2)cc1`, the IC50 in experiment [2] came to 150 nM; in experiment [1], 13 nM. Besides, the Relative potency in experiment [3] came out at 0.33.

Turning to `Cc1nc(C)c(CCC2C[C@@H](O)CC(=O)O2)c(-c2ccc(F)cc2)n1` (some centres undefined), the IC50 in experiment [1] was 1000 nM.

In the case of `Cc1nc(C)c(/C=C\[C@@H]2C[C@@H](O)CC(=O)O2)c(-c2ccc(Cl)cc2)n1`, the IC50 in experiment [1] is more than 1000 nM.

`CC(C)c1nc(-c2ccc(F)cc2)nc(-c2ccc(F)cc2)c1/C=C/[C@@H]1C[C@@H](O)CC(=O)O1`: the half-inhibitory concentration (IC50) was 18 nM in experiment [2] and 1 nM in experiment [1]. In experiment [3], this compound came in with a Relative potency of 2.78.

For the compound `CC(C)c1nc(C2CCCCC2)cc(-c2ccc(F)cc2)c1/C=C/[C@@H]1C[C@@H](O)CC(=O)O1`, the IC50 in experiment [2] amounted to 9.5 nM; in experiment [1] it was 4 nM. In experiment [3], this compound came in with a Relative potency of 5.26.

Take `CC(C)c1nc(-c2ccccc2)cc(-c2ccc(F)cc2)c1CCC1C[C@@H](O)CC(=O)O1` (some centres undefined): the IC50 turned out to be 370 nM in experiment [2] and 19 nM in experiment [1]. The Relative potency in experiment [3] is 0.14.

Turning to `CC(C)c1nc(-c2ccccc2)cc(-c2ccc(C(F)(F)F)cc2)c1/C=C/[C@@H]1C[C@@H](O)CC(=O)O1`, the IC50 in experiment [1] worked out at 36 nM.

In the case of `Cc1ccc(C)c(-c2cc(-c3ccc(F)cc3)c(/C=C/[C@@H]3C[C@@H](O)CC(=O)O3)c(C(C)C)n2)c1`, the IC50 in experiment [2] was 20 nM; in experiment [1], 5 nM. The Relative potency in experiment [3] came out at 2.5.

For the compound `Cc1nc(-c2ccccc2)cc(-c2ccc(F)cc2)c1/C=C/[C@@H]1C[C@@H](O)CC(=O)O1`, the IC50 in experiment [2] amounted to 90 nM; in experiment [1], 38 nM. In experiment [3], this compound registered a Relative potency of 0.56.

`Cc1nc(C)c(/C=C/[C@@H]2C[C@@H](O)CC(=O)O2)c(-c2ccc(Cl)cc2)n1` had an IC50 in experiment [1] of 600 nM.

Regarding `Cc1cc(-c2ccc(F)cc2)c(/C=C/[C@@H]2C[C@@H](O)CC(=O)O2)c(C(C)C)n1`, the IC50 in experiment [2] was found to be 50 nM; in experiment [1] it was 9 nM. In experiment [3], this compound displayed a Relative potency of 1.

As to `Cc1cc(C)cc(-c2cc(-c3ccc(F)cc3)c(/C=C/[C@@H]3C[C@@H](O)CC(=O)O3)c(C(C)C)n2)c1`, the IC50 in experiment [1] worked out at 8 nM.

For the compound `Cc1nc(-c2ccccc2)cc(-c2ccc(F)cc2)c1/C=C\[C@@H]1C[C@@H](O)CC(=O)O1`, the results for the IC50 in experiment [2] and in experiment [1] were 5000 nM and 100 nM, respectively. The compound also showed a Relative potency in experiment [3] of 0.08.

`CC(C)c1nc(C(C)(C)C)cc(-c2ccc(F)cc2)c1/C=C/[C@@H]1C[C@@H](O)CC(=O)O1`: the IC50 was 20 nM in experiment [2] and 1 nM in experiment [1]. Further, in experiment [3], the Relative potency worked out at 2.5.

As for `Cc1cc(-c2ccc(Cl)cc2)c(/C=C/[C@@H]2C[C@@H](O)CC(=O)O2)c(C)n1`, half-maximal inhibition in experiment [1] (IC50) was put at 94 nM.

In the case of `CC(C)c1cc(-c2ccccc2)nc(-c2ccc(F)cc2)c1/C=C/[C@@H]1C[C@@H](O)CC(=O)O1`, the IC50 in experiment [2] turned out to be 10 nM; in experiment [1] it was 4 nM. This compound came in with a Relative potency in experiment [3] of 5.

Compound `Cc1cc(-c2ccc(F)cc2)c(/C=C\[C@@H]2C[C@@H](O)CC(=O)O2)c(C)n1` displayed an IC50 in experiment [1] of more than 1000 nM.

For the compound `CC(C)c1nc(-c2ccc(F)cc2)c(/C=C/[C@@H]2C[C@@H](O)CC(=O)O2)c(C(C)C)n1`, the results for the IC50 in experiment [2] and in experiment [1] were 4.8 nM and 3 nM, respectively. This compound also came in with a Relative potency in experiment [3] of 10.4.

For `CC(C)c1nc(-c2ccccc2)cc(-c2ccc(F)cc2)c1/C=C/[C@@H]1C[C@@H](O)CC(=O)O1` [GLENVASTATIN], the IC50 came to 5 nM in experiment [2] and 3 nM in experiment [1]. The Relative potency in experiment [3] was found to be 10.

Compound `CCc1nc(-c2ccccc2)cc(-c2ccc(F)cc2)c1CCC1C[C@@H](O)CC(=O)O1` (some centres undefined) yielded an IC50 in experiment [1] of 3 nM.

For `CC(C)c1cc(-c2ccc(F)cc2)c(/C=C/[C@@H]2C[C@@H](O)CC(=O)O2)c(C(C)C)n1`, the IC50 in experiment [1] was 3 nM.

Regarding `CC(C)c1nc(-c2ccccc2)nc(-c2ccc(F)cc2)c1/C=C/[C@@H]1C[C@@H](O)CC(=O)O1`, the IC50 was 5 nM in experiment [2] and 3 nM in experiment [1]. In experiment [3], this compound gave a Relative potency of 10.

With `CCc1nc(-c2ccccc2)cc(-c2ccc(F)cc2)c1/C=C/[C@@H]1C[C@@H](O)CC(=O)O1`, 40 nM corresponded to half-maximal inhibition in experiment [1] (IC50).

As a reminder, the IC50 is the concentration at which inhibition is half-maximal.
